NadD block – inhibitors of S. aureus NadD, primary screen, biochemical, colorimetric, uHTS; inhibition, % at 20 µM; 360,000 tested, 0.78% active; Nicotinate-nucleotide adenylyltransferase NadD (Staphylococcus aureus N315); purified NadD enzyme, colorimetric absorbance read-out; in the data active = inhibition above about 26%
IMP-1 inhibitor – IMP-1 metallo-beta-lactamase inhibitors, primary screen, biochemical, epi-absorbance readout, Pseudomonas aeruginosa enzyme; purified IMP-1, nitrocefin hydrolysis, epi-absorbance fluorescence; inhibition, % at 5.6 µM; 290,000 tested, 0.45% active;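 active = inhibition above the mean plus 3 SD of all compounds in the same screening run, cut at about 4.5% in these data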
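System – purified recombinant IMP-1 beta-lactamase · Input – IMP-1 dispensed at 0.2 nM · Timing – 15 min preincubation plus 25 min reaction at 25 °C · Signal – Epi-absorbance fluorescence, 480 nm excitation, 530 nm emission · Measure – percent IMP-1 inhibition derived from blank-referenced optical density · Controls – Enzyme-plus-DMSO low control, enzyme-free DMSO high control · Replication – singlicate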
VIM-2 inh – VIM-2 metallo-beta-lactamase inhibitors, primary screen, biochemical, epi-absorbance readout, Pseudomonas aeruginosa enzyme; purified VIM-2, nitrocefin hydrolysis, epi-absorbance fluorescence; inhibition, % at 5.6 µM; 290,000 tested, 0.89% active; AID 1527, 2009;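 active = inhibition above the mean of all tested compounds plus 3 SD, cutoff set per screening run, cut at about 7.5% in these data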;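 also: red hydrolysis product quenches plate fluorescence so inhibitors raise well fluorescence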
core dimer inh – inhibitors of HCV core protein dimerization, primary screen, biochemical, TR-FRET, high-throughput; TR-FRET GST/Flag-core106 dimerization, 1536-well; inhibition, % at 5 µM; 300,000 tested, 0.33% active;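 active = inhibition above the mean of all tested compounds plus 3 SD, set per screening campaign, cut at about 45% in these data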
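System: GST-tagged and Flag-tagged HCV core protein residues 1-106 / Input: core106 proteins, GST 13.5 nM and Flag 17 nM / Buffer or medium: KF-containing HEPES buffer, pH 7.45, DTT, CHAPS, BSA / Probe or stimulus: Eu-anti-GST and XL665-anti-Flag labelled anti-tag antibodies / Schedule: 4 h, 22.5 °C incubation / Technique: TR-FRET 671 and 617 nm emission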
Of the large screens only hits and unclear results are named; the others gave an inactive call. In the library only some 1.9% were active in any assay of this set; here they are far more common.

Cc1ccc(CC2C(=O)N(c3cc(Cl)ccn3)C(=O)C2C)cc1 (stereo not drawn)	IMP-1 inhibitor 13
CCN(c1ccccc1)S(=O)(=O)c1c(C)noc1C	none (no result: IMP-1 inhibitor, VIM-2 inh, core dimer inh)
CCOC(=O)c1cc(-c2ccc(N3CCOCC3)cc2)nn1-c1ccccc1	none
COC/C=C/C1=CC2=CC(=O)C(C)(O)C(=O)C2=CO1 (stereo not drawn)	core dimer inh 57.6 (no result: NadD block, IMP-1 inhibitor, VIM-2 inh)
O=C(/C=C/Nc1ccc(F)c(Cl)c1)c1ccccc1	none
COc1ccc(C2C(C#N)=C(N)SC(N)=C2C#N)cc1OC	core dimer inh 61
Cc1ccccc1NC(=S)NCCSc1ccc(Cl)cc1	IMP-1 inhibitor 49.8
O=C(N/N=C\c1ccc(Sc2ccccn2)o1)c1cccc(F)c1	none
CN(C)c1cc(Nc2ccc(O)cc2)c([N+](=O)[O-])c2nonc12	VIM-2 inh 9.1
CCc1ccc(-c2cc3c(=O)n(CC(=O)N4CCCCCC4)nc(C)n3n2)cc1	none
COc1cccc(C(=O)NC2CC3CCCC(C2)N3CC(=O)Nc2ccccc2)c1 (stereo not drawn)	IMP-1 inhibitor 28
COc1cc(/C=N/Nc2ncnc3sc4c(c23)CCC4)ccc1O	VIM-2 inh 10 (no result: core dimer inh)
COc1ccccc1NC(=O)COc1ccc(-c2nn(C)c(=O)c3ccccc23)cc1	none
CCCN1CCN(CCCNC(=O)CCNC(=O)Cn2ccc3ccccc3c2=O)CC1	IMP-1 inhibitor 5.4
COCC1CCN(C(=O)c2ccc(OC3CCN(Cc4ccccn4)CC3)cc2)C1 (stereo not drawn)	none
O=C(Nc1ccc(S(=O)(=O)Nc2nccs2)cc1)c1ccc(F)cc1	none
Cn1c2ccc(F)cc2c2nnc(SCCN3CCOCC3)nc21	VIM-2 inh 7.8 (no result: core dimer inh)
CC(=O)Nc1cccc(NC(=O)CSc2nc3c(c(=O)n(C)c(=O)n3C)n2C)c1	none
C=CCn1c2ccccc2c2nnc(SCCN3CCOCC3)nc21	VIM-2 inh 12
CCOC(=O)C1CCCN(C(=O)c2cc(-c3ccco3)nc3ccccc23)C1 (stereo not drawn)	none (no result: IMP-1 inhibitor, VIM-2 inh, core dimer inh)
Cc1[nH]c2ccccc2c1CCNC(=O)c1ccc2c(c1[N+](=O)[O-])C(=O)c1ccccc1C2=O	NadD block 40.1
Cc1onc(-c2ccccc2)c1C(=O)Nc1nc(-c2ccccc2)cs1	core dimer inh 54
S=C(NCCc1ccccc1)N1CCC2CC1c1cc(-c3ccc4c(c3)OCO4)ccc12 (stereo not drawn)	none (no result: IMP-1 inhibitor, VIM-2 inh, core dimer inh)
COc1ccccc1/C=C(/CC(=O)NCc1ccc(F)cc1)c1nc2ccccc2s1	core dimer inh 67
COc1ccc2cc(C)c3nnc(SCc4cccnc4)n3c2c1	VIM-2 inh 8.9
COc1ccc(-c2csc(/C(C#N)=C\c3ccc(OC)c([N+](=O)[O-])c3)n2)cc1	none
O=C(NCCS(=O)(=O)N1CCC2(CC1)OCCO2)c1ccc(F)cc1	none (no result: IMP-1 inhibitor, VIM-2 inh)
COc1cccc(NC(=O)CN2C(=O)NC(Cc3c[nH]c4ccccc34)C2=O)c1 (stereo not drawn)	none (no result: IMP-1 inhibitor, VIM-2 inh, core dimer inh)
CCOC(=O)c1cc(-c2ccc(N3CCOCC3)cc2)nn1-c1ccccc1C(=O)O	IMP-1 inhibitor 22
NC(=O)[C@@H]1CCCNc2c(I)cc([N+](=O)[O-])cc2C(=O)N[C@@H](CCCN=C(N)N)C(=O)N[C@@H](CCCN=C(N)N)C(=O)N1	IMP-1 inhibitor 11.6 (no result: NadD block)
CCOC(=O)C1CCCN(c2nc(C)nc3c2oc2ccccc23)C1 (stereo not drawn)	VIM-2 inh 10
O=C(CSc1nnc(NC(=O)c2ccccc2)s1)NCC1CCCO1 (stereo not drawn)	VIM-2 inh 10.6
Cn1cc(-c2ccccc2C(N)=O)c(=O)c2cc(Cl)ccc21	none
COc1ccc(N2CCN(C(=O)C(Cc3ccccc3)n3cccc3)CC2)cc1 (stereo not drawn)	none
COc1ccc(C(=O)Nc2ccc(Cn3ccnc3)cc2)cc1OC	VIM-2 inh 8.5
Cc1nc2ccccc2c2c1C(=O)N(Cc1cccnc1)C2=O	VIM-2 inh 11
Cc1ccc(-c2nc(Nc3cccc(C)c3)sc2CC(=O)O)cc1	none
COc1cccc(-c2nc(-c3ccc4c(c3)-c3ccccc3S4(=O)=O)c(-c3ccccc3)[nH]2)c1OC	IMP-1 inhibitor 4.8
CN1C(=O)C(O)(CC(=O)c2cccnc2)c2ccccc21 (stereo not drawn)	IMP-1 inhibitor 8.6
CC(=O)N1CCN(c2ccc(Nc3nc(C)nc4c3oc3ccccc34)cc2)CC1	none (no result: IMP-1 inhibitor, VIM-2 inh)
Cc1cccc(Nc2nc(C)nc3c2oc2ccccc23)c1	none
Cc1occc1-c1nnc(-c2cc([N+](=O)[O-])cc([N+](=O)[O-])c2)o1	core dimer inh 49
CN(CC(=O)NCCc1ccc(S(N)(=O)=O)cc1)CC(=O)Nc1ccccc1C(F)(F)F	none (no result: IMP-1 inhibitor, VIM-2 inh, core dimer inh)
Cc1cc(NCc2ccccc2)n2ncc(-c3ccccc3)c2n1	none
COc1ccc(CCNC(=O)c2cc3c(C)nccc3[nH]c2=O)cc1OC	none
Oc1c(Br)cc(Br)cc1CNc1cccc2cccnc12	NadD block 57, IMP-1 inhibitor 16
Cc1cc(C)cc(-n2c(C)cc(/C=C3\C(=N)N4N=C(CC(C)C)SC4=NC3=O)c2C)c1	NadD block 35
C/C=C/c1ccc(OCC(=O)OCc2csc(CC(=O)Nc3ccccc3C)n2)c(OC)c1	none
CCCN(CCC)CCCNC(=O)c1cc2c(=O)[nH]c3ccccc3c2s1	VIM-2 inh 9.7
CCCN1Cc2cccc(C(=O)Nc3ccc(CN4CCCC4)cc3)c2C1=O	VIM-2 inh 11.6
CCOC(=O)C1CCCN(C(=O)c2cc3c(C)nc4ccccc4c3o2)C1 (stereo not drawn)	VIM-2 inh 7.9
COc1cc(NS(=O)(=O)c2ccc(NS(=O)(=O)c3ccccc3)cc2)nc(OC)n1	none
O=P(O)(O)c1ccccc1OCCOCCOc1ccccc1P(=O)(O)O	VIM-2 inh 23
CCCC1=NN2C(=N)/C(=C\c3cc(C)n(-c4cc(C)cc(C)c4)c3C)C(=O)N=C2S1	NadD block 37
CCNC(=O)CSc1ncnc2sccc12	core dimer inh 58
CN([C@@H](Cc1ccc(OS(=O)(=O)c2cccc3cnccc23)cc1)C(=O)N1CCN(c2ccccc2)CC1)S(=O)(=O)c1cccc2cnccc12	NadD block 31.7
CC1CCCN(S(=O)(=O)c2ccc(C(=O)Nc3ccccc3-c3nc4ccccc4[nH]3)cc2)C1 (stereo not drawn)	none
CN(C)c1cc(Nc2cccc(O)c2)c([N+](=O)[O-])c2nonc12	none
CCCCn1c(SCC(=O)NC2CC2)nc2ccccc2c1=O	none
CCCN1CCN(CCCNC(=O)Cn2nc(-c3ccc(C)cc3)ccc2=O)CC1	IMP-1 inhibitor 6.3
CCn1c(=O)c2cc(C(=O)Nc3ccc(OC)cc3OC)sc2c2ccccc21	none
CCc1ccc(NC(=O)C2CCN(S(=O)(=O)c3cnc[nH]3)CC2)cc1	IMP-1 inhibitor 12
O=C(N/N=C/c1ccc(-c2cccc([N+](=O)[O-])c2)o1)c1cccs1	none
COc1ccccc1N1CCN(C(=O)CSc2nnc3c4ccccc4n(CC(=O)O)c3n2)CC1	none

Screening data as filed in PubChem.
